Measured values published in ChEMBL document CHEMBL1255303, “In vitro and in vivo antifungal activities of T-2307, a novel arylamidine” (2008).
Values after ≈ are worked out from the molar mass of the structure shown. Active and inactive are the calls of the source. No cut-off for these calls is given here. Starred links: 1 amine or outer side, 2 acyl side, 3 side chain; linkers in the order of their positions; H or OH if unused. Positions of bridges follow the written chain, without caps; N, C: chain ends. Non-standard residues stand in square brackets, D forms with d. Residues, ends and D or L forms follow the SMILES beside them. *: point of attachment. hTyr(3S-OH,4S-OH,3'-OSO3H) = N[C@H](C(=O)O)[C@H](O)[C@@H](O)c1ccc(O)c(OS(=O)(=O)O)c1; Orn(4R-OH,5R-OH) = O=C([C@H](C[C@@H](O)[C@@H](O)N[*:3])N[*:1])[*:2]; Pro(3S-OH,4S-Me) = C[C@H]1CN[C@H](C(=O)O)[C@H]1O; X1 = CCCCCOc1ccc(-c2cc(-c3ccc(C(=O)*)cc3)no2)cc1; Gln(3R-OH) = NC(=O)C[C@@H](O)[C@H](N)C(=O)O; Hyp = O=C(O)[C@@H]1C[C@@H](O)CN1

Assays:
[1] = test system: Cryptococcus neoformans; assay: Antifungal activity against Cryptococcus neoformans ATCC 90113 after 72 hrs by broth microdilution method; format: functional; conditions: ATCC 90113, 72 h
Procedure, shortened: (§1)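 CLSI M27-A2 (yeasts) / M38-A (moulds) broth microdilution in RPMI 1640 buffered to pH 7.0 with 0.165 M MOPS. Malassezia furfur got the same medium supplemented with glucose, bile salts, glycerol, glycerol monostearate and Tween 20. Final inoculum 0.65 × 10^3–2.5 × 10^3 CFU/ml for yeasts and 0.87 × 10^4–3.8 × 10^4 CFU/ml for filamentous fungi. Incubation at 35°C except M. racemosus and F. solani, which were held at 30°C.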

[2] = test system: Candida albicans; assay: Antifungal activity against Candida albicans ATCC 64550 after 47 hrs by broth microdilution method; format: functional; conditions: ATCC 64550, 47 h
Procedure, shortened: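 Fluconazole-resistant or susceptible-dose-dependent C. albicans ATCC strains were tested by broth microdilution in RPMI 1640-MOPS. Inoculum was 1.1 × 10^3–1.5 × 10^3 CFU/ml, with incubation at 35°C for about 47 h. Yeast MIC was read as about 50% turbidity decrease relative to growth control, except amphotericin B, read at complete inhibition.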

[3] = test system: Aspergillus niger; assay: Antifungal activity against Aspergillus niger NBRC 33023 after 48 hrs by broth microdilution method; format: functional; conditions: NBRC 33023, 48 h; procedure, shortened: as §1
[4] = test system: Nakaseomyces glabratus; assay: Antifungal activity against Candida glabrata ATCC 90030 after 48 hrs by broth microdilution method; format: functional; conditions: ATCC 90030, 48 h; procedure, shortened: as §1
[5] = test system: Candida tropicalis; assay: Antifungal activity against Candida tropicalis clinical isolates after 48 hrs by broth microdilution method; format: functional
Procedure, shortened: (§2)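 Clinical isolates from Japanese hospitals or culture collections were tested by broth microdilution in RPMI 1640-MOPS. Inoculum was 0.57 × 10^3–2.5 × 10^3 CFU/ml for yeasts and 0.4 × 10^4–3.3 × 10^4 CFU/ml for filamentous fungi. Incubation was at 35°C for about 48 h, or 72 h where footnoted. Results were summarised as MIC range, MIC50 and MIC90.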

[6] = test system: Aspergillus fumigatus; assay: Antifungal activity against Aspergillus fumigatus IFM 46895 after 48 hrs by broth microdilution method; format: functional; conditions: IFM 46895, 48 h; procedure, shortened: as §1
[7] = test system: Candida albicans; assay: Antifungal activity against Candida albicans ATCC MYA-575 after 47 hrs by broth microdilution method; format: functional; conditions: ATCC MYA-575, 47 h
Procedure, shortened: (§3)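 Fluconazole-resistant or susceptible-dose-dependent ATCC C. albicans strains were tested by CLSI M27-A2 broth microdilution in RPMI 1640–0.165 M MOPS, pH 7.0, with a final inoculum of 1.1–1.5 × 10^3 CFU/ml at 35°C for about 47 h. MIC was the lowest concentration with a prominent (~50%) turbidity decrease relative to growth control; amphotericin B was read at complete inhibition.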

[8] = test system: Candida albicans; assay: Antifungal activity against Candida albicans ATCC MYA-573 after 47 hrs by broth microdilution method; format: functional; conditions: ATCC MYA-573, 47 h; procedure, shortened: as §3
[9] = test system: Candida albicans; assay: Antifungal activity against Candida albicans TIMM 1623 after 48 hrs by broth microdilution method; format: functional; conditions: TIMM 1623, 48 h; procedure, shortened: as §1
[10] = test system: Pichia kudriavzevii; assay: Antifungal activity against Candida krusei clinical isolates after 48 hrs by broth microdilution method; format: functional
Procedure, shortened: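 Japanese hospital Candida isolates were tested by CLSI M27-A2 broth microdilution in RPMI 1640–MOPS, pH 7.0, with inocula of 0.57–2.5 × 10^3 CFU/ml at 35°C for about 48 h. Inocula came from 24-h potato dextrose agar cultures. MIC was the lowest concentration with about 50% turbidity reduction versus growth control (complete inhibition for amphotericin B). Range, MIC50 and MIC90 were reported.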

[11] = test system: Saccharomyces cerevisiae; assay: Antifungal activity against Saccharomyces cerevisiae ATCC 24657 after 48 hrs by broth microdilution method; format: functional; conditions: ATCC 24657, 48 h; procedure, shortened: as §1
[12] = test system: Candida albicans; assay: Antifungal activity against Candida albicans ATCC 96901 after 47 hrs by broth microdilution method; format: functional; conditions: ATCC 96901, 47 h; procedure, shortened: as §3
[13] = test system: Meyerozyma guilliermondii; assay: Antifungal activity against Candida guilliermondii clinical isolates after 48 hrs by broth microdilution method; format: functional; procedure, shortened: as §2
[14] = test system: Aspergillus nidulans; assay: Antifungal activity against Aspergillus nidulans NBRC 33017 after 48 hrs by broth microdilution method; format: functional; conditions: NBRC 33017, 48 h; procedure, shortened: as §1
[15] = test system: Aspergillus fumigatus; assay: Antifungal activity against Aspergillus fumigatus IFM 46895 infected ICR mouse assessed as delay in mortality of mouse at 1 mg/kg after 6 days; format: functional, organism-based; design: dose 1 mg/kg
Procedure, shortened: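 Male ICR mice, 4 weeks old and SPF, were made neutropenic with intraperitoneal cyclophosphamide. The schedule was 200 mg/kg on day −3 (day −4 for Cryptococcus) plus 100 mg/kg on day +1. Infection was by tail-vein injection of 0.2 ml suspension: C. albicans 3.0 × 10^4, C. neoformans 9.1 × 10^4, A. fumigatus conidia 8.4 × 10^4 CFU/mouse. Drugs were given subcutaneously once daily for 7 days from 2 h post-infection; controls received saline. Groups had 8–10 mice.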

[16] = test system: Candida albicans; assay: Antifungal activity against Candida albicans ATCC MYA-1003 after 47 hrs by broth microdilution method; format: functional; conditions: ATCC MYA-1003, 47 h; procedure, shortened: as §3
[17] = test system: Aspergillus fumigatus; assay: Antifungal activity against Aspergillus fumigatus clinical isolates after 48 hrs by broth microdilution method; format: functional; procedure, shortened: as §2
[18] = test system: Cryptococcus neoformans; assay: Antifungal activity against Cryptococcus neoformans clinical isolates after 72 hrs by broth microdilution method; format: functional; procedure, shortened: as §2
[19] = test system: Aspergillus fumigatus; assay: Antifungal activity against Aspergillus fumigatus IFM 49895 after 48 hrs by broth microdilution method; format: functional; conditions: IFM 49895, 48 h; procedure, shortened: as §1
[20] = test system: Candida dubliniensis; assay: Antifungal activity against Candida dubliniensis ATCC MYA-577 after 48 hrs by broth microdilution method; format: functional; conditions: ATCC MYA-577, 48 h; procedure, shortened: as §1
[21] = test system: Rhizopus arrhizus; assay: Antifungal activity against Rhizopus oryzae NBRC 31005 after 24 hrs by broth microdilution method; format: functional; conditions: NBRC 31005, 24 h; procedure, shortened: as §1
[22] = test system: Scedosporium boydii; assay: Antifungal activity against Pseudallescheria boydii NBRC 32229 after 72 hrs by broth microdilution method; format: functional; conditions: NBRC 32229, 72 h; procedure, shortened: as §1
[23] = test system: Trichophyton rubrum; assay: Antifungal activity against Trichophyton rubrum NBRC 5467 after 72 hrs by broth microdilution method; format: functional; conditions: NBRC 5467, 72 h; procedure, shortened: as §1
[24] = test system: Candida albicans; assay: Antifungal activity against Candida albicans ATCC 10261 after 48 hrs by broth microdilution method; format: functional; conditions: ATCC 10261, 48 h; procedure, shortened: as §1
[25] = test system: Candida albicans; assay: Antifungal activity against Candida albicans ATCC 90028 after 48 hrs by broth microdilution method; format: functional; conditions: ATCC 90028, 48 h; procedure, shortened: as §1

Compound: CCCCCOc1ccc(-c2cc(-c3ccc(C(=O)N[C@H]4C[C@@H](O)[C@@H](O)NC(=O)[C@@H]5[C@@H](O)[C@@H](C)CN5C(=O)[C@H]([C@H](O)CC(N)=O)NC(=O)[C@H]([C@H](O)[C@@H](O)c5ccc(O)c(OS(=O)(=O)O)c5)NC(=O)[C@@H]5C[C@@H](O)CN5C(=O)[C@H]([C@@H](C)O)NC4=O)cc3)no2)cc1 [MICAFUNGIN] (X1-[Orn(4R-OH,5R-OH)]T[Hyp][hTyr(3S-OH,4S-OH,3'-OSO3H)][Gln(3R-OH)][Pro(3S-OH,4S-Me)]; lactam 1-C)
- MFC [1]: > 64 µg/mL
- MIC [1]: > 64 µg/mL
- MIC [2]: 0.0625 µg/mL (≈ 0.0492 µM)
- MFC [3]: > 64 µg/mL
- MIC [3]: 0.0313 µg/mL (≈ 0.0246 µM)
- MFC [4]: 0.0313 µg/mL (≈ 0.0246 µM)
- MIC [4]: 0.0313 µg/mL (≈ 0.0246 µM)
- MIC [5]: 0.0625 µg/mL (≈ 0.0492 µM)
- MIC50 [5]: 0.0625 µg/mL (≈ 0.0492 µM)
- MIC90 [5]: 0.125 µg/mL (≈ 0.0984 µM)
- MFC [6]: > 64 µg/mL
- MIC [6]: 0.0313 µg/mL (≈ 0.0246 µM)
- MIC [7]: 0.125 µg/mL (≈ 0.0984 µM)
- MIC [8]: 0.0625 µg/mL (≈ 0.0492 µM)
- MFC [9]: 4 µg/mL (≈ 3.15 µM)
- MIC [9]: 0.0625 µg/mL (≈ 0.0492 µM)
- MIC50 [10]: 0.5 µg/mL (≈ 0.394 µM)
- MIC90 [10]: 0.5 µg/mL (≈ 0.394 µM)
- MFC [11]: 1 µg/mL (≈ 0.787 µM)
- MIC [11]: 0.5 µg/mL (≈ 0.394 µM)
- MIC [12]: 0.125 µg/mL (≈ 0.0984 µM)
- MIC50 [13]: 1 µg/mL (≈ 0.787 µM)
- MIC90 [13]: 1 µg/mL (≈ 0.787 µM)
- MFC [14]: > 64 µg/mL
- MIC [14]: 0.0313 µg/mL (≈ 0.0246 µM)
- Activity [15]: Active
- MIC [16]: 0.125 µg/mL (≈ 0.0984 µM)
- MIC [17]: 0.0313 µg/mL (≈ 0.0246 µM)
- MIC50 [17]: 0.0313 µg/mL (≈ 0.0246 µM)
- MIC90 [17]: 0.0313 µg/mL (≈ 0.0246 µM)
- MIC [18]: > 64 µg/mL
- MIC50 [18]: > 64 µg/mL
- MIC90 [18]: > 64 µg/mL
- MFC [19]: > 64 µg/mL
- MIC [19]: 0.0313 µg/mL (≈ 0.0246 µM)
- MFC [20]: 8 µg/mL (≈ 6.3 µM)
- MIC [20]: 0.125 µg/mL (≈ 0.0984 µM)
- MFC [21]: > 64 µg/mL
- MIC [21]: > 64 µg/mL
- MFC [22]: > 64 µg/mL
- MIC [22]: 0.5 µg/mL (≈ 0.394 µM)
- MFC [23]: > 64 µg/mL
- MIC [23]: 0.0313 µg/mL (≈ 0.0246 µM)
- MFC [24]: 0.25 µg/mL (≈ 0.197 µM)
- MIC [24]: 0.0313 µg/mL (≈ 0.0246 µM)
- MFC [25]: 0.125 µg/mL (≈ 0.0984 µM)
- MIC [25]: 0.0313 µg/mL (≈ 0.0246 µM)
